# PLC-gamma1 inh: inhibitors of human phospholipase C gamma1; purified PLC-gamma1, fluorogenic substrate, fluorescence; P19174; 0.84% of 370,000 active; inhibition, % at 12.2 µM; AID 720700
# sPLA2-III inh: Inhibits HGIII-sPLA2 liposome hydrolysis, primary screen; 0.56% of 370,000 active; Q9NZ20; inhibition, % at 12.2 µM; QFRET BODIPY PC-A2 liposome hydrolysis, fluorescence;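 active means inhibition above mean plus 3 SD of compounds lying within the high and low control bounds, cut at about 19% in these data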;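 further: 0% = median of test compound wells and 100% = no enzyme DMSO wells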
# PLC-beta3 inh: blocks human PLC-beta3 enzyme activity | Q01970 | inhibition, % at 12.2 µM | 0.18% of 370,000 active | Purified PLC-beta3, fluorogenic substrate, fluorescence; in the data active means inhibition above about 11%;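 further: 0% = median of compound wells on plate and 100% = full blocker control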
# DAGLB inhibitor: diacylglycerol lipase beta (human) inhibition; Q8NCG7; HEK293T DAGLB membrane lysate, EnzChek fluorogenic substrate; 0.059% of 340,000 active; inhibition, % at 5.17 µM; in the data active means inhibition above about 34%;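 further: 0% = enzyme with vehicle and 100% = wells lacking enzyme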
# Target sequence (Q8NCG7 whole entry, looked up): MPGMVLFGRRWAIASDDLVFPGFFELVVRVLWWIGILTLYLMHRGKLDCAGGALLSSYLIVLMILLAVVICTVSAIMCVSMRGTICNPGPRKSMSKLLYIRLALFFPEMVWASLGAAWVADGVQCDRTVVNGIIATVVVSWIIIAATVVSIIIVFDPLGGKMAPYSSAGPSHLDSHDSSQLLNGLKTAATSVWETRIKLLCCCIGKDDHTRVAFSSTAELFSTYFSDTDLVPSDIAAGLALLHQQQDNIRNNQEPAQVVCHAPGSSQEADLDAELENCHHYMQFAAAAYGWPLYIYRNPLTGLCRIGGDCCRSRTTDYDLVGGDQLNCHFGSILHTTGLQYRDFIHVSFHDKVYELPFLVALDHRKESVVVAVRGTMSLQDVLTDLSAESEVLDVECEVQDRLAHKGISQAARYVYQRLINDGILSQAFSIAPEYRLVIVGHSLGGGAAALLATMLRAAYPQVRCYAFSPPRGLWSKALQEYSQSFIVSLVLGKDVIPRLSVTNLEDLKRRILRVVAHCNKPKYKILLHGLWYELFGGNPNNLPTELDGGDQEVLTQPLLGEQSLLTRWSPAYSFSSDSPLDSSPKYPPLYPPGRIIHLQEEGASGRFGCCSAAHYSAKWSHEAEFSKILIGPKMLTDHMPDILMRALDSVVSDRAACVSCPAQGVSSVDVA
# Tb MetRS inh: Trypanosoma brucei MetRS inhibition. AID 624268. 0.4% of 360,000 active. purified T. brucei MetRS, ATP depletion, Kinase-Glo luminescence. inhibition, % at 11.9 µM;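 active means inhibition above a per-plate cutoff of the control wells' mean inhibition plus 3 SD, cut at about 5.5% in these data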;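 further: 0% = DMSO wells median and 100% = median of wells with control inhibitor compound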
#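 Test system: purified T. brucei MetRS enzyme. Also added: ATP, methionine and E. coli bulk tRNA substrates. Compound: 11.9 µM single point. Schedule: 15 min enzyme-compound preincubation, 2 h reaction, 10 min detection, 25 °C. Signal: luciferase luminescence of residual ATP, Kinase-Glo. Evaluation: percent inhibition versus plate control medians. Controls: DMSO wells, low control.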
# PLCg1 ctr: inhibits human PLC-gamma1 in PLC-beta3 counter-screen. 3.1% of 3,300 active. inhibition, % at 12.3 µM. shares compounds with PLC-gamma1 inh. purified PLC-gamma1, fluorogenic substrate, fluorescence
# PLCbeta3 conf: confirmation of human PLC-beta3 inhibitors. shares compounds with PLC-gamma1 inh. purified PLC-beta3, fluorogenic substrate fluorescence. inhibition, % at 12.3 µM. 1% of 3,300 active. AID 743261; in the data active means inhibition above about 11%
# An asterisk follows results filed as active; . = not tested or not shown. Compounds with a hit are over-represented: about 1.9% of the library has one in this group of screens. Unless noted, no stated cut-off is given here; in the data, active means inhibition above about 9.5%; inactive means the rest.
SMILES,PLC-gamma1 inh,sPLA2-III inh,PLC-beta3 inh,DAGLB inhibitor,Tb MetRS inh,PLCg1 ctr,PLCbeta3 conf
CCOC(=O)[C@@]12CCC3=C1N(CCC3)C(=O)[C@H](CC(=O)N1CCCC1)C2,0,7,0,.,.,.,.
CCn1c(-c2nn(-c3ccc(C)cc3)ccc2=O)n[nH]c1=S,0,9,0,1,-1,.,.
CC1CCN(N=Nc2nc3c([nH]2)c(=O)n(C)c(=O)n3C)CC1,9.9*,0,8,2,0,-2,3
COc1cc(Cl)c(C)cc1NC(=O)CN(C)Cc1cccc(OC)c1OC,10*,-5,-8,-19,-1,-6,-5
Cc1nnc(N/N=C/c2ccc([N+](=O)[O-])cc2)n1N,20*,13,9,0,1,8,8
COC(=O)[C@]12C[C@H](CC(=O)N3CCC(c4ccccc4)CC3)C(=O)N(CCC3=CCCCC3)C1=C[C@H](C1CCCC1)O[C@@H]2C,1,-4,0,.,.,.,.
CCOC(=O)[C@]12CCCC=C1N(Cc1ccc3c(c1)OCO3)C(=O)[C@H](CC(=O)N1CCCC1)C2,4,-4,4,.,0,.,.
CC(C)(C)c1ccc(S(=O)(=O)N2CCCC(C(=O)NCc3cccs3)C2)cc1 (stereo not given),3,-3,1,.,.,.,.
COc1ccc(OC)c(NC(=O)CCC(=O)Nc2nnc(C(C)C)s2)c1,12*,-4,-2,2,0,-8,-4
NS(=O)(=O)c1ccc(NC(=O)CSc2nnc(-c3cccs3)o2)cc1,1,-2,4,.,.,.,.
Cc1ccc(Nc2n[nH]c(C)c2[N+](=O)[O-])c(C)c1,9.6*,-7,2,7,0,-3,-1
CCOc1cc(CNCCO)c(Cl)cc1OCC(=O)NCCc1ccccc1,4,7,12*,0,-1,-6,-2
O=C(CSc1nc2ncc(Cl)cc2[nH]1)NCCc1ccc(F)cc1,0,-7,-4,-2,2,.,.
Cc1ccc(Nc2nc(=O)c3cccnc3s2)cc1,11*,-7,2,0,1,-6,-3
CCOC(=O)[C@@]12CCC3=C1N(CCC3)C(=O)[C@H](CC(=O)N1CCOCC1)C2,-1,7,-4,.,.,.,.
Cc1cccc(CN[C@@H]2CC[C@@]34CCCN3C(=O)CCC[C@H]4C2)c1,2,6,0,.,.,.,.
CN1CCN(NC(=O)/C=C/c2cccc([N+](=O)[O-])c2)CC1,12*,17,2,-3,0,-10,-3
CC(=O)OCCCCCCCCCCC[N+]1(C)CCCCC1,-2,3,0,-1,0,.,.
CC(=O)O[C@@H]1CCC[C@@]2(C(=O)Nc3ccccc32)[C@H]1NC(=O)C(C)C,-2,6,3,.,.,.,.
C#CCN1C(=O)[C@]2(OCCC=C[C@H]2C)c2cc(OC)ccc21,-2,4,4,.,.,.,.
O=c1cc2c(=O)oc3cc(O)c(O)oc3c2c(O)c1O,33*,2,-39,-1,2,-279,-322
CCCCN(C)C(=O)CSc1nnc(-c2cc(OC)c(OC)c(OC)c2)o1,1,-3,2,.,.,.,.
CN(C)c1ccc(N=Nc2ccccc2C(=O)OCC(=O)N(C)C2CCCCC2)cc1,2,3,5,3,0,.,.
O=C(O)c1ccc(S(=O)(=O)NCC2CCCO2)cc1 (stereo not given),11*,6,-3,0,0,-2,3
CC(C)(C)CCN1CCC[C@H](NC(=O)COc2ccc(F)c(Cl)c2)C1,-1,-2,0,.,.,.,.
SMILES,PLC-gamma1 inh,sPLA2-III inh,PLC-beta3 inh,DAGLB inhibitor,Tb MetRS inh,PLCg1 ctr,PLCbeta3 conf
CC(C)CC(COCc1cccc(C(F)(F)F)c1)N1CCN(C(=O)c2cccc(C(F)(F)F)c2)CCC1=O (stereo not given),9.6*,-3,5,-9,0,1,2
COCCNC(=O)c1c(N)[nH]c(C(=O)c2ccc(Br)cc2)c1-c1c(OC)ccc2ccccc12,-11,6,-16,.,.,.,.
OC(c1ccccc1)(c1ccccc1)C1CCN(CCCOc2ccc(C(F)(F)F)cc2)CC1,3,-16,1,.,.,.,.
CCCC(C)(C)NC(=O)CCCCC(=O)NC(C)(C)CCC,1,-3,1,1,0,.,.
CCN1C(=O)/C(=C2\SC(=S)N(c3c(C)n(C)n(-c4ccccc4)c3=O)C2=O)c2ccccc21,7,7,11*,0,0,-1,-1
Cc1ccc(S(=O)(=O)c2nc(Nc3ccccc3)sc2Cl)cc1,3,-13,4,-2,3,.,.
COc1ccc(CN2CCOCCOCCOCC2)cc1,8,8,13*,0,0,7,4
CCN(CC)C(=O)c1sc(NC(=O)c2ccc(C)c([N+](=O)[O-])c2)c(C#N)c1C,11*,5,6,2,-1,1,4
CSC(=Nc1ccccc1)C(C#N)c1nc2ccccc2[nH]1 (stereo not given),-2,6,-9,-3,1,.,.
COc1ccc(OC)c(S(=O)(=O)NC(=O)C2(C)CCN2C(=O)CC2CCCC2)c1 (stereo not given),11*,18,4,.,0,-5,-2
Nn1c(SCc2cn3cc(Cl)ccc3n2)nnc1-c1ccncc1,11*,-1,-8,-1,-1,-6,-3
CC12CCC(=O)N1C(C(=O)Nc1ccc(S(=O)(=O)N3CCCCC3)cc1)CS2 (stereo not given),2,4,-10,-1,0,.,.
CC1CCCCN1C(=O)C(Cc1ccccc1)N1C(=O)C2CCCCC2C1=O (stereo not given),11*,-1,11*,-2,0,-3,-3
Cc1ccccc1NC(=O)c1cccc(C(=O)Nc2ccccc2C)c1,12*,3,3,0,-1,-1,2
CCCCNCCCOc1cc(Cl)ccc1Cl,7,9,11*,-4,0,-5,1
COC(=O)CC(=O)CC(NS(=O)(=O)c1ccc(C)cc1)c1ccccc1 (stereo not given),3,-69,2,.,.,.,.
O=C(NC1C2CC3CC(C2)CC1C3)C1CCCCC1 (stereo not given),16*,10,1,0,-1,-7,-3
COc1ccc(/C=C/C(=O)NC(=S)NNC(=O)Cc2cccs2)cc1,-29,14,-33,2,-1,.,.
COc1ccccc1CNC(=O)COC(=O)Cn1cnc2c1c(=O)n(C)c(=O)n2C,4,9,11*,-4,0,-3,0
CCCCNC(=O)C[C@H]1C[C@@]2(C(=O)OC)C(=C[C@H](COCc3ccccc3)O[C@@H]2C)N(Cc2ccccc2)C1=O,3,-2,3,.,.,.,.
CCOC(=O)c1c(S(=O)(=O)N(C)C2CCCCC2)c(C)n(C)c1C,9.9*,6,1,-3,1,-4,0
